Experimental data taken from ChEMBL document CHEMBL2010704 (J Med Chem, 2012).
Calls of active or inactive are those of the source. No cut-off for these calls is given here.

Legend:
ABCG2 [1] = target: T1, ABCG2 (Homo sapiens, UniProt Q9UNQ0); test: Inhibition of ABCG2-mediated mitoxantrone efflux in HEK293 cells at 5 uM by flow cytometry relative to 5 uM of GF120918; assay type: cell-based; conditions: HEK293 cells with ABCG2-mediated efflux, probe mitoxantrone
T1 sequence (Q9UNQ0 whole entry): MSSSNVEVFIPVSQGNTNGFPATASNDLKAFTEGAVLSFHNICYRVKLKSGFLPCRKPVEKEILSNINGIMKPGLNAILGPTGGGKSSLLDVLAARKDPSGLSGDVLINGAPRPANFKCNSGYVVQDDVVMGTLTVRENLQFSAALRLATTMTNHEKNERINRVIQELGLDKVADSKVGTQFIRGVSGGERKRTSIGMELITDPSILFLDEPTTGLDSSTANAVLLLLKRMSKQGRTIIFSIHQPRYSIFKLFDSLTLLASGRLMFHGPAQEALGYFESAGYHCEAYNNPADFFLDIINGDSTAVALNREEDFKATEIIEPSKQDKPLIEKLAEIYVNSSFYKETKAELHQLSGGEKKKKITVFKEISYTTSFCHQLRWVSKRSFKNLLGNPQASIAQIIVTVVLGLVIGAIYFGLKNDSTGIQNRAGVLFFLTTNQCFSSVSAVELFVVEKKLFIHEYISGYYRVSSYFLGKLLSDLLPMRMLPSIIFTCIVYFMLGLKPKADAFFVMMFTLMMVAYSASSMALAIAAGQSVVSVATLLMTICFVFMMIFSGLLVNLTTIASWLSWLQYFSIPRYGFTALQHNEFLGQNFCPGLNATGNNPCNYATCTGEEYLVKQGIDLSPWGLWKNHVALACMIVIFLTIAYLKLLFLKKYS
Summary of the method: (§1)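 HEK293-ABCG2 cells seeded at 1 × 10^5 cells/well and grown 48 h, then loaded with 5 μM mitoxantrone for 30 min at 37 °C with or without compound. Cells washed in PBS and trypsinized; intracellular fluorescence read by flow cytometry on at least 10,000 events. […] IC50 from a concentration range; mean ± SD, n ≥ 3.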

ABCG2 [2] = target: T1, ABCG2; test: Inhibition of ABCG2-mediated mitoxantrone efflux in HEK293 cells at 1 uM by flow cytometry relative to 5 uM of GF120918; assay type: cell-based; conditions: HEK293 cells with ABCG2-mediated efflux, probe mitoxantrone; summary of the method: as §1
P-glycoprotein (ABCB1) [3] = target: T2, P-glycoprotein (ABCB1) (Homo sapiens, UniProt P08183); test: Inhibition of P-glycoprotein/ABCB1-mediated mitoxantrone efflux in HEK293 cells at 5 uM by flow cytometry relative to 5 uM of GF120918; assay type: cell-based; conditions: HEK293 cells with P-glycoprotein/ABCB1-mediated efflux, probe mitoxantrone
[4] = test system: P-glycoprotein 1 (Homo sapiens); test: Inhibition of P-glycoprotein/ABCB1-mediated mitoxantrone efflux in HEK293 cells at 5 uM by flow cytometry relative to untreated control; conditions: HEK293 cells with P-glycoprotein/ABCB1-mediated efflux, probe mitoxantrone
MRP1 (ABCC1) = MRP1 (ABCC1) (Homo sapiens, UniProt P33527); test: Inhibition of MRP1/ABCC1-mediated calcein efflux in HEK293 cells at 1 uM by flow cytometry relative to untreated control; assay type: cell-based; conditions: HEK293 cells with MRP1/ABCC1-mediated efflux, probe calcein
P-glycoprotein (ABCB1) [5] = target: T2, P-glycoprotein (ABCB1); test: Inhibition of P-glycoprotein/ABCB1-mediated mitoxantrone efflux in HEK293 cells at 1 uM by flow cytometry relative to 5 uM of GF120918; assay type: cell-based; conditions: HEK293 cells with P-glycoprotein/ABCB1-mediated efflux, probe mitoxantrone
ABCG2 [6] = test: Therapeutic index, ratio of GI50 for human HEK293 cells transfected with ABCG2 to IC50 for ABCG2-mediated mitoxantrone efflux in HEK293 cells; assay type: cell-based; conditions: HEK293 cells transfected with ABCG2, probe mitoxantrone
Summary of the method: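 Therapeutic index is IG50 for cytotoxicity (72-h MTT in HEK293-ABCG2 cells) divided by IC50 for inhibition of ABCG2-mediated mitoxantrone efflux measured by flow cytometry.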

[7] = target: T3, Broad substrate specificity ATP-binding cassette transporter ABCG2 (Homo sapiens, UniProt Q9UNQ0); test: Noncompetitive inhibition of ABCG2 expressed in HEK293 cells in presence of mitoxantrone; assay type: cell-based
T3 sequence (Q9UNQ0 whole entry): T1 sequence (Q9UNQ0 whole entry)

HEK293 [8] = test: Drug uptake in human HEK293 cells transfected with ABCG2 after 30 mins by LC-ESI-MS/MS analysis relative to control; assay type: ADME, cell-based; conditions: hek293, 0.5 h
[9] = target: T3, Broad substrate specificity ATP-binding cassette transporter ABCG2; test: Inhibition of ABCG2 expressed in human HEK293 assessed as potentiation of SN-38-mediated cytotoxicity at 0.2 uM after 72 hrs by MTT assay relative to control; assay type: cell-based; conditions: hek293, 72 h
Summary of the method: (§2)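 Chemosensitization: HEK293-ABCG2 cells seeded at 1 × 10^4 cells/well, left overnight, then co-treated for 72 h at 37 °C, 5% CO2 with compound plus increasing mitoxantrone or SN-38 (0−0.5 μM). Viability measured by MTT and expressed as % of untreated control. Mean ± SD from at least three independent experiments, each in triplicate.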

HEK293 [10] = test: Effect on ABCG2 expression in human HEK293 cells at 0.2 to 10 uM after 72 hrs by Western blotting analysis; assay type: functional, cell-based
HEK293 [11] = test: Drug uptake in human HEK293 cells transfected with ABCG2 after 30 mins by LC-ESI-MS/MS analysis in presence of GF120918 relative to control; assay type: ADME, cell-based; conditions: hek293, 0.5 h
[12] = target: T3, Broad substrate specificity ATP-binding cassette transporter ABCG2; test: Inhibition of ABCG2 expressed in human HEK293 assessed as potentiation of mitoxantrone-mediated cytotoxicity at 0.2 uM after 72 hrs by MTT assay relative to control; assay type: cell-based; conditions: hek293, 72 h; summary of the method: as §2
[13] = target: T3, Broad substrate specificity ATP-binding cassette transporter ABCG2; test: Inhibition of ABCG2-mediated mitoxantrone efflux in HEK293 cells by flow cytometry; assay type: cell-based
Summary of the method: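 HEK293-ABCG2 cells seeded at 1 × 10^5 cells/well and grown 48 h, then loaded with 5 μM mitoxantrone for 30 min at 37 °C with or without compound. Cells washed in PBS and trypsinized; intracellular fluorescence read by flow cytometry on at least 10,000 events.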

HEK293 [14] = test: Drug metabolism in human HEK293 cells transfected with ABCG2 at 0.2 to 1 uM after 72 hrs; assay type: ADME, cell-based; conditions: hek293, 72 h
HEK293 [15] = test: Cytotoxicity against human control HEK293 cells assessed as cell death at 100 uM after 72 hrs by MTT assay; conditions: hek293, 72 h
[16] = Cytotoxicity against human HEK293 cells transfected with ABCG2 after 72 hrs by MTT assay; assay type: ADME, cell-based; conditions: read-out: IG50
Summary of the method: (§3)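 HEK293-ABCG2 cells (DMEM high glucose, 10% FBS, 0.75 mg/mL G418) seeded at 1 × 10^4 cells/well, left overnight, then exposed to increasing compound concentrations (up to 100 μM) for 72 h at 37 °C, 5% CO2. Viability read by MTT colorimetric assay and expressed as % of control cells in medium with 0.1% DMSO (v/v).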

HEK293 [17] = test: Cytotoxicity against human HEK293 cells transfected with ABCG2 at 10 uM after 72 hrs by MTT assay; assay type: ADME, cell-based; conditions: hek293, 72 h; summary of the method: as §3

T2 sequence (P08183 whole entry): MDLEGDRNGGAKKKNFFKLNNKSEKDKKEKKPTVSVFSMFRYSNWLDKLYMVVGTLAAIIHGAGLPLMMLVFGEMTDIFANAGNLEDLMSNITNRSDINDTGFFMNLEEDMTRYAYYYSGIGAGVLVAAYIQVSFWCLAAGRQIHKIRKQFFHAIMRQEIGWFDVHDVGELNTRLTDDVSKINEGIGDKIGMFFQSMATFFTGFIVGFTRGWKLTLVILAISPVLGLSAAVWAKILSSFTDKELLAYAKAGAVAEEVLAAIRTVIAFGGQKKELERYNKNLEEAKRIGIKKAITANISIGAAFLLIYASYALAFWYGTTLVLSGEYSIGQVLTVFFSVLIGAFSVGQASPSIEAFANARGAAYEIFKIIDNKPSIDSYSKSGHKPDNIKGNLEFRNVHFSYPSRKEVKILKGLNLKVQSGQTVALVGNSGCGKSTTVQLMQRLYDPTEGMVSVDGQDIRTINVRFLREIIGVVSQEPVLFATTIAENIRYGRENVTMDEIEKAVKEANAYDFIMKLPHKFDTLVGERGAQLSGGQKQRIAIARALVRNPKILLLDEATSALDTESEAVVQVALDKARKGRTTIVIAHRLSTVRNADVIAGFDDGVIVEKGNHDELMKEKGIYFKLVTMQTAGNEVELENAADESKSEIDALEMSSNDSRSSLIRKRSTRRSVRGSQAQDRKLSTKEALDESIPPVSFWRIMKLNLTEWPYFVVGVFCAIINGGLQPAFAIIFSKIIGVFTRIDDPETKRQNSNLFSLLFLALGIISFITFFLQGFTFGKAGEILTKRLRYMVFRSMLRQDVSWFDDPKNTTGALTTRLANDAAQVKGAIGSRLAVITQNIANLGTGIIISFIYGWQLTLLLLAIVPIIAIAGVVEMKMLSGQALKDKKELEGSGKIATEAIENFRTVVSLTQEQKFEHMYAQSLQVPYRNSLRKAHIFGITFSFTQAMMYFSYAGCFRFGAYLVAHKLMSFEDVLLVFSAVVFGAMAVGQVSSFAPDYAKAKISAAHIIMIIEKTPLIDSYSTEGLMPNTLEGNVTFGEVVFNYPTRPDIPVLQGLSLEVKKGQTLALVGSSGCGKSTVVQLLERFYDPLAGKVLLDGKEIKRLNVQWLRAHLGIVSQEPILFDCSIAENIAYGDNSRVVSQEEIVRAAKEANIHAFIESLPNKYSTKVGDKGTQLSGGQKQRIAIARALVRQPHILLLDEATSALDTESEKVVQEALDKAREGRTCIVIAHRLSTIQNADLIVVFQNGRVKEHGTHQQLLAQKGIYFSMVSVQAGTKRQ
Chain of MRP1 (ABCC1) (P33527 whole entry): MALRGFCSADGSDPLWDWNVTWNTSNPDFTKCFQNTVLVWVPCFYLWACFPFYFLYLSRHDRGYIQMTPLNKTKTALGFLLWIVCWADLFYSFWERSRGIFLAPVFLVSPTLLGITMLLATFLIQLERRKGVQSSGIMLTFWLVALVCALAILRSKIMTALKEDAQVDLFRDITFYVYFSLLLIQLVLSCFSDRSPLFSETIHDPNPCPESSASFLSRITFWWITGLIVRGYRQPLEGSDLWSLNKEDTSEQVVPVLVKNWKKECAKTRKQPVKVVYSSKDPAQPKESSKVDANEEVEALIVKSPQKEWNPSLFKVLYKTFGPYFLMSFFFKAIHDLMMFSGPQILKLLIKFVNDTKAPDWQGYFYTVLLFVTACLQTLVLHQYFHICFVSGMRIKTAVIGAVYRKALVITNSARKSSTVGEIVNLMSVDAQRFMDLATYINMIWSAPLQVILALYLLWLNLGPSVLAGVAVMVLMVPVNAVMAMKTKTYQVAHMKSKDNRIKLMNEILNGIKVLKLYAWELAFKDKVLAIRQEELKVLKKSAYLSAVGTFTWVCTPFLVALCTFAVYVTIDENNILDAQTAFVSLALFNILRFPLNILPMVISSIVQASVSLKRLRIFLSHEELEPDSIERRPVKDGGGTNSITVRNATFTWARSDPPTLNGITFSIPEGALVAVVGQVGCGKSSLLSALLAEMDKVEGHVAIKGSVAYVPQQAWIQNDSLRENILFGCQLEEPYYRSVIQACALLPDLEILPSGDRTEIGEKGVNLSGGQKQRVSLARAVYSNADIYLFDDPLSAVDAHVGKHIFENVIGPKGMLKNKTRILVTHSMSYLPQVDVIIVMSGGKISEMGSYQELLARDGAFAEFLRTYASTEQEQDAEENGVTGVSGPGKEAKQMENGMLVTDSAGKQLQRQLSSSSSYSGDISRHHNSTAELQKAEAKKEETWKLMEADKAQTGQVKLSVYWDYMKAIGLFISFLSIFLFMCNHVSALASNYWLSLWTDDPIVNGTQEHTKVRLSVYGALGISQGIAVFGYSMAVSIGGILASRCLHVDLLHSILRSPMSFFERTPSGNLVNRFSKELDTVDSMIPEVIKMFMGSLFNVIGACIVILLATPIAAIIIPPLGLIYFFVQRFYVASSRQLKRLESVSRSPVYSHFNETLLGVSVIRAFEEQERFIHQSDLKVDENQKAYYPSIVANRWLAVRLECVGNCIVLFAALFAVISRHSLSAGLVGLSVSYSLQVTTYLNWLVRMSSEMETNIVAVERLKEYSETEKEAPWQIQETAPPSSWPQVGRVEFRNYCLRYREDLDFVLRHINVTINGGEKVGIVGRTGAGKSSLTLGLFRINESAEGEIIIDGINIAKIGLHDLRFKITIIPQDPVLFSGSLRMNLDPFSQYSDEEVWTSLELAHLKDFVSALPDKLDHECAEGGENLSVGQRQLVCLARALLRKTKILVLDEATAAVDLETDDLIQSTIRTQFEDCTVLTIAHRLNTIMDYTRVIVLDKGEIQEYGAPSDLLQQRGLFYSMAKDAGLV

COc1ccc(CCOc2cccc3oc(C(=O)O)cc(=O)c23)cc1OC gave an inhibition at 5 µM (ABCG2 [1]) of 26.7% and an inhibition at 1 µM (ABCG2 [2]) of 6.1%.

For COc1ccc(CCNC(=O)c2cc(=O)c3c(O)cccc3o2)cc1OC, the inhibition at 5 µM (P-glycoprotein (ABCB1) [3]) was -29%, the inhibition at 5 µM [4] was 5.47% and the inhibition at 5 µM (ABCG2 [1]) was 62.5%. The inhibition at 1 µM (MRP1 (ABCC1)) was 3.37%, the inhibition at 1 µM (ABCG2 [2]) was 34.4% and the inhibition at 1 µM (P-glycoprotein (ABCB1) [5]) was -20.5%.

COc1ccc2[nH]cc(CCNC(=O)c3cc(=O)c4c(OCc5ccc(Br)cc5)cccc4o3)c2c1 showed an inhibition at 5 µM (P-glycoprotein (ABCB1) [3]) of -16.1%, an inhibition at 5 µM [4] of 2.86% and a selectivity ratio (ABCG2 [6]) of 2000. For the same compound, the “inhibition (INH)” value [7] was “Active”, the Drug uptake (HEK293 [8]) was “Not Active” and the “inhibition (INH)” value [9] was “Active”. For the same compound, the Activity (HEK293 [10]) was “inactive”, the inhibition at 1 µM (MRP1 (ABCC1)) was 2.58% and the Drug uptake (HEK293 [11]) was “Not Active”. The “inhibition (INH)” value [12] was “Active”, the IC50 [13] was 110 nM and the Drug metabolism (HEK293 [14]) was “Not Active”. The Activity (HEK293 [15]) was less than 25% and the inhibition at 1 µM (P-glycoprotein (ABCB1) [5]) was -1.75%.

Compound COc1ccc2[nH]cc(CCNC(=O)c3cc(=O)c4c(OCCc5ccccc5)cccc4o3)c2c1 has an inhibition at 5 µM (P-glycoprotein (ABCB1) [3]) of -14.8%, an inhibition at 5 µM [4] of 5.12% and an inhibition at 1 µM (MRP1 (ABCC1)) of 2.36%. It also gave an IC50 [13] of 160 nM and an inhibition at 1 µM (P-glycoprotein (ABCB1) [5]) of -14%.

Work on COc1ccc2[nH]cc(CCNC(=O)c3cc(=O)c4c(OCc5ccccc5)cccc4o3)c2c1 yielded an inhibition at 5 µM (P-glycoprotein (ABCB1) [3]) of -19.4%, an inhibition at 5 µM [4] of 5.14% and a GI50 at 72 h [16] of 35000 nM. The inhibition at 1 µM (MRP1 (ABCC1)) was 1.91%, the Activity (HEK293 [17]) was “Non-toxic” and the IC50 [13] was 180 nM. For the same compound, the inhibition at 1 µM (P-glycoprotein (ABCB1) [5]) was -9.11%.

COc1ccc(CCNC(=O)c2cc(=O)c3c(OCCc4ccc(OC)c(OC)c4)cccc3o2)cc1OC gave an inhibition at 5 µM (P-glycoprotein (ABCB1) [3]) of -0.11%, an inhibition at 5 µM [4] of 10.8% and an inhibition at 1 µM (MRP1 (ABCC1)) of 5.57%. For the same compound, the IC50 [13] was 470 nM and the inhibition at 1 µM (P-glycoprotein (ABCB1) [5]) was -16.6%.

COc1ccc2[nH]cc(CCNC(=O)c3cc(=O)c4c(OCc5ccc(C)cc5)cccc4o3)c2c1 showed an inhibition at 5 µM (P-glycoprotein (ABCB1) [3]) of -21.9%, an inhibition at 5 µM [4] of 3.09% and an inhibition at 1 µM (MRP1 (ABCC1)) of 1.13%. The IC50 [13] was 200 nM and the inhibition at 1 µM (P-glycoprotein (ABCB1) [5]) was -4.29%.

Work on O=C(c1cc(=O)c2c(O)cccc2o1)N1CCN(c2ccccc2)CC1 yielded an inhibition at 5 µM (ABCG2 [1]) of 9.8% and an inhibition at 1 µM (ABCG2 [2]) of 5.5%.

Work on O=C(c1cc(=O)c2c(OCc3ccccc3)cccc2o1)N1CCN(c2ccccc2)CC1 yielded an inhibition at 5 µM (ABCG2 [1]) of 66.1% and an inhibition at 1 µM (ABCG2 [2]) of 21.3%.

With O=C(c1cc(=O)c2c(OCc3ccccc3)cccc2o1)N1CCN(c2ccccn2)CC1 the inhibition at 5 µM (ABCG2 [1]) was 46.2% and the inhibition at 1 µM (ABCG2 [2]) was 18.1%.

In the case of COc1ccc2c3c([nH]c2c1)[C@H](CC(C)C)N1C(=O)[C@H](CCC(=O)OC(C)(C)C)NC(=O)[C@@H]1C3, the GI50 at 72 h [16] is reported as 18000 nM.

O=C(O)c1cc(=O)c2c(O)cccc2o1 gave an inhibition at 5 µM (ABCG2 [1]) of -2% and an inhibition at 1 µM (ABCG2 [2]) of -1.2%.

In the case of COc1ccc(CCNC(=O)c2cc(=O)c3c(OCc4ccccc4)cccc3o2)cc1OC, the inhibition at 5 µM (P-glycoprotein (ABCB1) [3]) is reported as -22.9%, the GI50 at 72 h [16] is reported as 60000 nM and the “inhibition (INH)” value [7] is reported as “Active”. For the same compound, the Drug uptake (HEK293 [8]) was “Not Active”, the Activity (HEK293 [10]) was “inactive” and the inhibition at 1 µM (MRP1 (ABCC1)) was 10.8%. For the same compound, the Activity (HEK293 [17]) was 35%, the Drug uptake (HEK293 [11]) was “Not Active” and the inhibition at 1 µM (P-glycoprotein (ABCB1) [5]) was -25.5%.

CC(C)=CCc1c(O)cc2oc(-c3ccccc3)cc(=O)c2c1O gave a selectivity ratio (ABCG2 [6]) of 40.

Work on O=C(c1cc(=O)c2c(OCc3ccccc3)cccc2o1)N1CCN(Cc2ccccc2)CC1 yielded an inhibition at 5 µM (ABCG2 [1]) of 48.3% and an inhibition at 1 µM (ABCG2 [2]) of 16.5%.
